Assay outcomes (PubChem)
MEKK2 WT-MEK5 – raises or lowers MEK5 binding to wildtype human MEKK2 PB1 domain | Q9Y2U5 | bead flow cytometry, Alexa488-MEK5 binding to MEKK2 WT; actives lie on both sides | binding response (% of control), % at 10 µM | 290,000 compounds, 1.1% hits; in the data active = binding response below about 67% or above about 130%
Apaf1 inhib – human Apaf-1 inhibition | O14727 | reconstituted apoptosome caspase-3 activity, DEVD-Rh110 fluorescence | inhibition, % at 20 µM | 330,000 compounds, 0.71% hits; active = inhibition of at least 40% at 20 µM
Target sequence (O14727 whole entry, looked up): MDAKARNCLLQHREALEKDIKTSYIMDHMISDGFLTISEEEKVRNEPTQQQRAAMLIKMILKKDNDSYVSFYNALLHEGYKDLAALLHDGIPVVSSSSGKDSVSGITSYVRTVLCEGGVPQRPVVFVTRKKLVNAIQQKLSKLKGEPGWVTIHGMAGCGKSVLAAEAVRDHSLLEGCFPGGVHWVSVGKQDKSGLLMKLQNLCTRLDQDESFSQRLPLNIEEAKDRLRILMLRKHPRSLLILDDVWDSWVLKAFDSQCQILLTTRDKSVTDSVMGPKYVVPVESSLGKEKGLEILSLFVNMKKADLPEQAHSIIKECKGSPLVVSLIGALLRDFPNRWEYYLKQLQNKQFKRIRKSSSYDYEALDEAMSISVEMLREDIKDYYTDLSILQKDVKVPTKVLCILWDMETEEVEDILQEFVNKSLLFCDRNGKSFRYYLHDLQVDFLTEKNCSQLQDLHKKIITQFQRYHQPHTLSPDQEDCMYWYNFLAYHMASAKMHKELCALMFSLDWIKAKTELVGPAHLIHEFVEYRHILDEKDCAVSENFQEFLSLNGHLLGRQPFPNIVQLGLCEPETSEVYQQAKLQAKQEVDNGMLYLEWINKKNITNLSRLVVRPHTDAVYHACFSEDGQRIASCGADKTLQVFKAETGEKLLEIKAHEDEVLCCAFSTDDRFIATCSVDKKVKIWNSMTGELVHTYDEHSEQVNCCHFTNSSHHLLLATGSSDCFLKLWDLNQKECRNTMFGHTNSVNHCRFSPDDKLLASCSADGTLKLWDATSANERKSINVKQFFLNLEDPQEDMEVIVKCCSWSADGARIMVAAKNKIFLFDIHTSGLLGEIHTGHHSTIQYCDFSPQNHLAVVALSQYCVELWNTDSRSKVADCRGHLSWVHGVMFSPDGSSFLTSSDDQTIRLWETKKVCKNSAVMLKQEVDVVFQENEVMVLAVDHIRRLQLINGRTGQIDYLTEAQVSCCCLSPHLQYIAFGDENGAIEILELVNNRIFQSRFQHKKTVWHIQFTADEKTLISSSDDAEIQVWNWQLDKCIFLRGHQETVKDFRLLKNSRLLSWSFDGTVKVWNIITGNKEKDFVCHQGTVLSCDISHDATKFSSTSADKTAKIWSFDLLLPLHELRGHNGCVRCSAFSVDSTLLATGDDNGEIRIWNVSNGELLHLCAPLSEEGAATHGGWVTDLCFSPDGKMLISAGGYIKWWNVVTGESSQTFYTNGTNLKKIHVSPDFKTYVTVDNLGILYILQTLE
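Assay system – apoptosome proteins · Medium – Hepes buffer, pH 7.5 · Also added – cytochrome c with DEVD-Rh110 · Timing – 30 min compound preincubation, 50 min activation, room temperature · Detection – Rh110 fluorescence, excitation 480 nm, emission 540 nm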
MEKK2 mut-MEK5 – signal of MEK5 binding to mutant human MEKK2 PB1 domain; 290,000 compounds, 0.35% hits; percent response, % at 10 µM; AID 1530; bead flow cytometry, Alexa488-MEK5 binding to MEKK2 mutant; in the data active = percent response above about 24%, passing the limit was not always enough
UBC13 inh – inhibitors of human UBC13 polyubiquitin chain formation; 330,000 compounds, 0.47% hits; inhibition, % at 20 µM; P61088; TR-FRET; AID 485273; in the data active = inhibition above about 45%, passing the limit was not always enough
Pemphigus Ab inh – inhibitors of pemphigus antibody binding to human desmoglein-3 | 310,000 compounds, 0.48% hits | binding (percent of control), % at 10 µM | P32926 | DSG3-coupled beads, scFv-anti-DSG3-GFP binding, flow cytometry; stronger effect = lower value;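 active = binding more than 3 SD below its plate's average and above zero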
MEKK3 PB1 HTS – modulators (inhibitors or enhancers) of MEK5 binding to human MEKK3 PB1 domain; Q99759; bead-based flow cytometry, Alexa488-MEK5 binding to MEKK3; actives lie on both sides; 0 = blocked by unlabeled MEK5, 100 = vehicle; binding response (% of control), % at 10 µM; 290,000 compounds, 1.4% hits; AID 1529;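 active = binding response more than 3 SD above or below the average of its plate-row segment, actives on both sides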;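 note: Alexa488 bead fluorescence after subtracting the streptavidin-only scavenger bead signal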
MEKK2wt confirm – raises or lowers MEK5 binding to wildtype human MEKK2, retest | AID 1892 | 5,900 compounds, 2.4% hits | bead flow cytometry, Alexa488-MEK5 binding to MEKK2 WT; actives lie on both sides | binding response (% of control), % at 10 µM | shares compounds with MEKK3 PB1 HTS; in the data active = binding response below about 16% or above about 210%; inactive = in between
MEKK2mut-MEK5 – signal of MEK5 binding to mutant human MEKK2, retest; shares compounds with MEKK3 PB1 HTS; 5,900 compounds, 2% hits; AID 1893; percent response, % at 10 µM; bead flow cytometry, Alexa488-MEK5 binding to MEKK2 mutant; in the data active = percent response mostly above about 71%, no sharp cut-off; inactive = mostly below about 38%;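 note: higher means compound restores mutant binding toward wildtype level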
MEKK3 confirm – MEKK3-MEK5 PB1 inhibition, single concentration confirmation | shares compounds with MEKK3 PB1 HTS | bead flow cytometry, Alexa488-MEK5 binding to MEKK3; stronger effect = lower value | binding response (% of control), % at 10 µM | 5,900 compounds, 1.8% hits | AID 1894;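 active = binding response below 72% of control, or above a set upper limit, though filed actives all read lower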
A number is an active result; – = inactive; · = not tested or not shown; [ ] = remark or other dose. Rows were chosen to be rich in hits. Some 3.2% of all compounds tested hit in one or more screens of this group.

SMILES | MEKK2 WT-MEK5 | Apaf1 inhib | MEKK2 mut-MEK5 | UBC13 inh | Pemphigus Ab inh | MEKK3 PB1 HTS | MEKK2wt confirm | MEKK2mut-MEK5 | MEKK3 confirm
Cc1ccc(CN(C)C(=O)C2CCC(=O)N(CCc3ccccc3)C2)o1 (stereo not drawn) | – | – | – | – | – | – | · | · | ·
COc1ccc(C2=NN(C(=O)CSc3nc4ccccc4s3)C(c3ccc(F)cc3)C2)cc1 (stereo not drawn) | – | – | – | – | · | – | · | · | ·
Cc1ccc(C(=O)CC(C(=O)O)n2cnc([N+](=O)[O-])n2)cc1 (stereo not drawn) | – | – | – | – | – | 49[inhibitor] | – | – | –
O=C(Nc1ccccc1)C1=C[C@@H](C2CCCCC2)C[C@@H](OCc2ccc(CO)cc2)O1 | – | – | – | – | – | – | · | · | ·
Cc1ccc(-c2nc3ccccc3s2)cc1NC(=O)c1ccc2c(c1)OCO2 | -2.0[inhibitor] | – | – | – | – | 1.0[inhibitor] | – | – | –
CC1CCN(S(=O)(=O)N2CCN(C(=O)c3ccc4c(c3)OCO4)CC2)CC1 | – | – | – | – | · | – | · | · | ·
Cc1ccc(O)c(N=Nc2ccc(S(=O)(=O)N3CCCC3)cc2)c1 | – | – | – | – | – | 132 | – | – | –
COCc1cc(=O)[nH]c(Nc2nc(C)c3ccccc3n2)n1 | – | – | – | – | · | – | · | · | ·
O=C(O)CCCc1ccc2ccc3cccc4ccc1c2c34 | – | – | – | – | – | – | · | · | ·
CC(C)(C)NCC(O)c1ccc(O)c(CO)c1 (stereo not drawn) | – | · | – | · | · | – | · | · | ·
Cn1cccc1/C=C1\SC(=S)N(NC(=O)c2ccccc2O)C1=O | – | – | – | – | – | – | · | · | ·
COc1cc(CNCCc2ccccc2)cc(Cl)c1OCc1ccccc1 | 192 | – | – | – | – | – | – | 73 | –
COc1cccc2c1C(=O)c1c(O)c3c(c(O)c1C2=O)C[C@@](O)(C(C)=O)C[C@@H]3O[C@H]1C[C@H](N)[C@H](O)[C@H](C)O1 | – | · | – | · | – | – | · | · | ·
Cc1ccc([N+](=O)[O-])cc1N(CC(=O)NC1CCCC1)S(C)(=O)=O | – | – | – | – | – | 73[inhibitor] | – | – | –
O=C(Nc1nncs1)c1ccc(S(=O)(=O)c2ccccc2)cc1 | – | – | – | – | – | 123 | – | – | –
O=C(c1sc(N2CCOCC2)nc1-c1ccccc1)N1CCCCC1 | – | – | – | – | · | 131.0 | – | – | –
Nc1nonc1-n1nnc(C(=O)N/N=C/c2cccnc2)c1-c1ccccc1 | – | – | – | – | – | – | · | · | ·
CC(=O)Nc1ccc(NC(=O)C(C)Sc2nnc(-c3ccc4c(c3)OCO4)o2)cc1 (stereo not drawn) | · | – | · | – | – | · | · | · | ·
Cc1ccc(S(=O)(=O)N2CCCN(S(=O)(=O)c3ccc(C)cc3)CC2)cc1 | – | – | – | – | · | 36[inhibitor] | – | – | –
Cc1cc(NC(=O)Nc2ccccc2)n(C(C)(C)C)n1 | – | – | – | – | – | – | · | · | ·
Cc1cccc(N(CC(=O)NCc2ccco2)S(=O)(=O)c2ccccc2)c1 | · | · | · | · | – | · | · | · | ·
Nc1[nH]n(-c2ccccc2)c(=O)c1N=Nc1ccc2c(c1)OCCO2 | – | – | – | – | – | 75[inhibitor] | – | – | –
CN(C)CCSc1nc(-c2ccccc2)nc2c1CCC2 | – | – | – | – | – | 138 | – | – | –
COC(=O)c1cc(NC(=O)c2cc(C(C)(C)C)nn2Cc2ccc(F)cc2)ccc1N1CCOCC1 | – | – | – | – | – | 133 | – | – | –
CCc1ccc(C2=NN(S(C)(=O)=O)C(c3cccs3)C2)cc1 (stereo not drawn) | · | – | · | – | – | 12[inhibitor] | – | – | –
O=C(NC(=S)NNC(=O)c1cnccn1)c1ccc(Cl)cc1 | -10[inhibitor] | – | – | – | – | 2.0[inhibitor] | – | – | –
